Test results from ChEMBL document CHEMBL1130238, “Synthesis and biological activity of a series of potent fluoromethyl ketone inhibitors of recombinant human calpain I” (J Med Chem, 1997).
pIC50: −log10 of the molar value. Starred links: 1 amine or outer side, 2 acyl side, 3 side chain; linkers in the order of their positions; H or OH if unused. Non-standard residues stand in square brackets, D forms with d. Residues, ends and D or L forms follow the SMILES beside them. ξ: configuration not given here. *: point of attachment. Hydrocinnamoyl = O=C(CCc1ccccc1)*; ξF = NC(Cc1ccccc1)C(=O)O; Cbz = O=C(OCc1ccccc1)*; Boc = CC(C)(C)OC(=O)*; ξL = CC(C)CC(N)C(=O)O; CO = O=C([*:1])[*:2]; NHBn = c1ccc(CN*)cc1; ξAbu = CCC(N)C(=O)O; ξS = NC(CO)C(=O)O; CH2F = FC*

How the values were obtained:
[1] = target: Cathepsin B (Homo sapiens) (UniProt P07858); assay: Compound was tested for inhibitory against Cathepsin B
Summary of the method: (§1)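 Rates of enzyme inactivation for cathepsins B and L were measured using Cbz-Phe-Arg-AMC as the fluorogenic substrate, under previously published assay conditions.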

[2] = target: Procathepsin L (Homo sapiens) (UniProt P07711); assay: Compound was tested for inhibitory against cathepsin L; summary of the method: as §1
Procathepsin L (Homo sapiens), sequence (P07711 114-333 limits assumed): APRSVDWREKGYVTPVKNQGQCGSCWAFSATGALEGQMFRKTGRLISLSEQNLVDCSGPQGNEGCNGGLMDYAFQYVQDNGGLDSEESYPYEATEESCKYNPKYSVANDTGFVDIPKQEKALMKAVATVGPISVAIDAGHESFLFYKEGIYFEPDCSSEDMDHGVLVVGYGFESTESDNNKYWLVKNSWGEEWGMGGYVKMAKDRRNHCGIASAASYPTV

[3] = system: MOLT-4; assay: Inhibitory activity against MOH-4 cells(Human Leukemia T- cells) using intact cell assay method.; type: functional, cell-based
Summary of the method: (§2)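 Molt-4 cells (2×10^7/mL in HEPES-buffered saline, pH 7.2–7.5) were preincubated with inhibitor for 10 min at 37 °C, then challenged for 30 min at 37 °C by adding medium containing inhibitor, 10 mM Ca2+ and 40 μM ionomycin. Lysates were immunoblotted for calpain I-mediated spectrin breakdown products. Percent inhibition came from densitometry against no-inhibitor samples; IC50 by nonlinear regression.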

[4] = target: T1, Calpain-1 catalytic subunit (Homo sapiens) (UniProt P07384); assay: Inhibition of Calpain-I receptor
T1 sequence (whole entry): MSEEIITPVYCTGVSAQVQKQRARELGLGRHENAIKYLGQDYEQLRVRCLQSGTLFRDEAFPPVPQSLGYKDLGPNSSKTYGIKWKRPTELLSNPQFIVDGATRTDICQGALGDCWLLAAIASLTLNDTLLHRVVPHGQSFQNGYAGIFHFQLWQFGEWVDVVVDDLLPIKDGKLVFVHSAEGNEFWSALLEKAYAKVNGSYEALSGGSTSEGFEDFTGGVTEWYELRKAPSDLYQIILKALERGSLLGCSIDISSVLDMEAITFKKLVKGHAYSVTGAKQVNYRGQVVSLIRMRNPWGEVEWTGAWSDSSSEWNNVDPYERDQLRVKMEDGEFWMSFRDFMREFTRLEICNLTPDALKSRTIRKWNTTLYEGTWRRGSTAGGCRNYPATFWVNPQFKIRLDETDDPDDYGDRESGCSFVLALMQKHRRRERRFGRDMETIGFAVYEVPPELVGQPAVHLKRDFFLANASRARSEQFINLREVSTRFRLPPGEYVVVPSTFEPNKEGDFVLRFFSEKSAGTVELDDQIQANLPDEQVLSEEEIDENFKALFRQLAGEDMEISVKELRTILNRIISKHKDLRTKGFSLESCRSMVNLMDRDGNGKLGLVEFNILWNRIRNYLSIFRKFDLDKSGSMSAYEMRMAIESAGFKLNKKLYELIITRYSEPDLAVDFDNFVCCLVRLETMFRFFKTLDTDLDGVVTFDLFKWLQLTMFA

[5] = target: Procathepsin L (Homo sapiens) (UniProt P07711); assay: Compound was tested for inhibitory activity against cathepsin L; summary of the method: as §1
[6] = target: Cathepsin B (Homo sapiens) (UniProt P07858); assay: Compound was tested for inhibitory against cathepsin B; summary of the method: as §1
[7] = target: Procathepsin L (Homo sapiens) (UniProt P07711); assay: Compound was tested for inhibitory against cathepsin L.; summary of the method: as §1
[8] = target: Cathepsin B (Homo sapiens) (UniProt P07858); assay: Compound was tested for inhibitory activities against cathepsin B; summary of the method: as §1
[9] = system: MOLT-4; assay: Inhibitory activity against […] cells(Human Leukemia T- cells) using intact cell assay method, at 10 uM; type: functional; summary of the method: as §2
[10] = target: Cathepsin B (Homo sapiens) (UniProt P07858); assay: Compound was tested for inhibitory activity against cathepsin B
Summary of the method: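 Rate of inactivation of cathepsin B, with Cbz-Phe-Arg-AMC as substrate.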

[11] = target: T1, Calpain-1 catalytic subunit (Homo sapiens); assay: Compound was tested for inhibitory uM

| SMILES | K [2] [M⁻¹ s⁻¹] | pIC50 [3] | K [4] [M⁻¹ s⁻¹] | K [6] [M⁻¹ s⁻¹] | also measured |
| --- | --- | --- | --- | --- | --- |
| CC(C)C[C@H](NC(=O)N1CCc2ccccc2C1)C(=O)NC(Cc1ccccc1)C(=O)CF (stereo partly specified) | 48400 | 6.70 | – | – | K [1]: 7500 M⁻¹ s⁻¹ |
| CC(C)C[C@H](NC(=O)NCc1ccccc1)C(=O)NC(Cc1ccccc1)C(=O)CF (stereo partly specified) ({NHBn-CO}-Leu-[ξF]-CH2F) | – | 6.10 | 67000 | – | K [1]: 275 M⁻¹ s⁻¹; K [5]: 9400 M⁻¹ s⁻¹ |
| CC(C)C[C@H](NS(=O)(=O)N1CCOCC1)C(=O)NC(Cc1ccccc1)C(=O)CF (stereo partly specified) | – | 5.00 | 67200 | 100 | K [7]: 3200 M⁻¹ s⁻¹ |
| CC(C)C[C@H](NC(=O)CCc1ccccc1)C(=O)NC(Cc1ccccc1)C(=O)CF (stereo partly specified) (Hydrocinnamoyl-Leu-[ξF]-CH2F) | 800 | – | 26600 | 600 | – |
| CC(C)[C@H](NC(=O)OCc1ccccc1)C(=O)NC(Cc1ccccc1)C(=O)CF (stereo partly drawn) (Cbz-Val-[ξF]-CH2F) | 21500 | – | 35000 | 360 | – |
| CC(C)CC(NC(=O)OCc1ccccc1)C(=O)N[C@@H](CC(C)C)C(=O)NC(Cc1ccccc1)C(=O)CF (stereo partly specified) (Cbz-[ξL]-Leu-[ξF]-CH2F) | 256000 | 7.00 | 290000 | 4600 | – |
| CC(NC(=O)[C@H](Cc1ccccc1)NC(=O)OCc1ccccc1)C(=O)CF (stereo partly specified) | 110000 | – | – | – | K [10]: 21000 M⁻¹ s⁻¹; K [11]: No significant inhibition |
| CC(C)C[C@H](NC(=O)[C@H]1O[C@@H]1C(=O)O)C(=O)NCCCCN=C(N)N | – | – | 4700 | – | – |

More lines, main results first:

| K [2] [M⁻¹ s⁻¹] | pIC50 [3] | K [4] [M⁻¹ s⁻¹] | K [6] [M⁻¹ s⁻¹] | SMILES | also measured |
| --- | --- | --- | --- | --- | --- |
| 250 | – | 8000 | 25 | CC(C)C[C@H](N)C(=O)N[C@@H](Cc1ccccc1)C(=O)CF (H-Leu-Phe-CH2F) | – |
| 31000 | – | 21000 | 16300 | CC(C)C[C@H](NC(=O)OCc1ccccc1)C(=O)NC(CO)C(=O)CF (stereo partly drawn) (Cbz-Leu-[ξS]-CH2F) | – |
| 5000 | 6.70 | 136000 | 300 | CC(C)C[C@H](NC(=O)OCc1ccccc1)C(=O)NC(Cc1ccccc1)C(=O)CF (stereo partly drawn) (Cbz-Leu-[ξF]-CH2F) | – |
| 64000 | – | 24200 | 24500 | CCC(NC(=O)[C@H](CC(C)C)NC(=O)OCc1ccccc1)C(=O)CF (stereo partly drawn) (Cbz-Leu-[ξAbu]-CH2F) | – |
| 100 | – | 68600 | – | CC(C)C[C@H](NC(=O)OC(C)(C)C)C(=O)NC(Cc1ccccc1)C(=O)CF (stereo partly drawn) (Boc-Leu-[ξF]-CH2F) | K [8]: 150 M⁻¹ s⁻¹; inhibition at 10 µM [9]: 42% |
| – | 5.89 | 100000 | 9000 | CC(C)C[C@H](NC(=O)OCc1ccccc1)C(=O)NC(COC1CCCCO1)C(=O)CF (stereo partly specified) | K [5]: 22600 M⁻¹ s⁻¹ |
